How the values were obtained:
Assay type in all cases: functional
MOLT-4 = experiment: Growth inhibition of human MOLT4 cells at 10 uM after 48 hrs by SRB assay relative to control; conditions: MOLT-4, 48 h, read-out: GI
Procedure, shortened: (§1)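 Screened at the National Cancer Institute by the standard NCI protocol using the sulforhodamine B assay, which measures cellular protein. Single dose of 10 µM. Result is percent growth inhibition; values above 100% mean cell number fell below the initial population. Values are the average of duplicates.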

HOP-62 = experiment: Growth inhibition of human HOP62 cells at 10 uM after 48 hrs by SRB assay relative to control; conditions: HOP-62, 48 h, read-out: GI; procedure, shortened: as §1
NCI-H460 = experiment: Growth inhibition of human NCI-H460 cells at 10 uM after 48 hrs by SRB assay relative to control; conditions: NCI-H460, 48 h, read-out: GI; procedure, shortened: as §1
NCI-H522 = experiment: Growth inhibition of human NCI-H522 cells at 10 uM after 48 hrs by SRB assay relative to control; conditions: NCI-H522, 48 h, read-out: GI; procedure, shortened: as §1
HT-29 = experiment: Growth inhibition of human HT-29 cells at 10 uM after 48 hrs by SRB assay relative to control; conditions: HT-29, 48 h, read-out: GI; procedure, shortened: as §1
KM12 = experiment: Growth inhibition of human KM12 cells at 10 uM after 48 hrs by SRB assay relative to control; conditions: KM12, 48 h, read-out: GI; procedure, shortened: as §1
SW-620 = experiment: Growth inhibition of human SW620 cells at 10 uM after 48 hrs by SRB assay relative to control; conditions: SW-620, 48 h, read-out: GI
Procedure, shortened: (§2)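 NCI screen against its human cancer cell line panel by the standard NCI protocol, SRB protein stain. Single dose of 10 μM. Percent growth inhibition versus control; values above 100% mean the cell population fell below the starting number. Each value is the mean of duplicates.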

SF-268 = experiment: Growth inhibition of human SF268 cells at 10 uM after 48 hrs by SRB assay relative to control; conditions: SF-268, 48 h, read-out: GI; procedure, shortened: as §1
SNB-19 = experiment: Growth inhibition of human SNB19 cells at 10 uM after 48 hrs by SRB assay relative to control; conditions: SNB-19, 48 h, read-out: GI; procedure, shortened: as §2
MDA-MB-435 = experiment: Growth inhibition of human MDA-MB-435 cells at 10 uM after 48 hrs by SRB assay relative to control; conditions: MDA-MB-435, 48 h, read-out: GI; procedure, shortened: as §1
UACC-62 = experiment: Growth inhibition of human UACC62 cells at 10 uM after 48 hrs by SRB assay relative to control; conditions: UACC-62, 48 h, read-out: GI; procedure, shortened: as §2
OVCAR-3 = experiment: Growth inhibition of human OVCAR3 cells at 10 uM after 48 hrs by SRB assay relative to control; conditions: OVCAR-3, 48 h, read-out: GI; procedure, shortened: as §1
OVCAR-4 = experiment: Growth inhibition of human OVCAR4 cells at 10 uM after 48 hrs by SRB assay relative to control; conditions: OVCAR-4, 48 h, read-out: GI; procedure, shortened: as §1
OVCAR-5 = experiment: Growth inhibition of human OVCAR5 cells at 10 uM after 48 hrs by SRB assay relative to control; conditions: OVCAR-5, 48 h, read-out: GI; procedure, shortened: as §1
OVCAR-8 = experiment: Growth inhibition of human OVCAR8 cells at 10 uM after 48 hrs by SRB assay relative to control; conditions: OVCAR-8, 48 h, read-out: GI; procedure, shortened: as §1
ACHN = experiment: Growth inhibition of human ACHN cells at 10 uM after 48 hrs by SRB assay relative to control; conditions: read-out: GI; procedure, shortened: as §1
CAKI-1 = experiment: Growth inhibition of human Caki1 cells at 10 uM after 48 hrs by SRB assay relative to control; conditions: CAKI-1, 48 h, read-out: GI; procedure, shortened: as §1
UO-31 = experiment: Growth inhibition of human UO31 cells at 10 uM after 48 hrs by SRB assay relative to control; conditions: UO-31, 48 h, read-out: GI; procedure, shortened: as §2
PC-3 = experiment: Growth inhibition of human PC3 cells at 10 uM after 48 hrs by SRB assay relative to control; conditions: PC-3, 48 h, read-out: GI; procedure, shortened: as §1
BT-549 = experiment: Growth inhibition of human BT549 cells at 10 uM after 48 hrs by SRB assay relative to control; conditions: BT-549, 48 h, read-out: GI; procedure, shortened: as §1

Row | SMILES | inhibition of growth at 10 µM (MOLT-4) | inhibition of growth at 10 µM (HOP-62) | inhibition of growth at 10 µM (NCI-H460) | inhibition of growth at 10 µM (NCI-H522) | inhibition of growth at 10 µM (HT-29) | inhibition of growth at 10 µM (KM12) | inhibition of growth at 10 µM (SW-620) | inhibition of growth at 10 µM (SF-268) | inhibition of growth at 10 µM (SNB-19) | inhibition of growth at 10 µM (MDA-MB-435) | inhibition of growth at 10 µM (UACC-62) | inhibition of growth at 10 µM (OVCAR-3) | inhibition of growth at 10 µM (OVCAR-4) | inhibition of growth at 10 µM (OVCAR-5) | inhibition of growth at 10 µM (OVCAR-8) | inhibition of growth at 10 µM (ACHN) | inhibition of growth at 10 µM (CAKI-1) | inhibition of growth at 10 µM (UO-31) | inhibition of growth at 10 µM (PC-3) | inhibition of growth at 10 µM (BT-549)
1 | COc1cc2oc(-c3cccc(C(=O)Nc4ccc5c(c4)OCO5)c3)cc(=O)c2c(O)c1OC | -0.5% | 39.6% | 45.7% | 23.9% | 23.7% | 29.4% | 15.5% | 41.3% | 27.9% | 20.9% | 18.6% | 10.5% | 99.9% | 11.1% | 69.4% | 24.8% | 23.1% | 17.9% | 27.7% | 16%
2 | COc1ccccc1C(=O)Nc1cccc(-c2cc(=O)c3c(O)c(OC)c(OC)cc3o2)c1 | 6.77% | 16.5% | -2.21% | 41% | 2.63% | 5.13% | 10.5% | 8.58% | 25.4% | 1.26% | 30.2% | -14.6% | -5.24% | 5.27% | 17.5% | 5.14% | 9.48% | 15.2% | 10.3% | 25.1%
3 | COc1cc2oc(-c3cccc(C(=O)Nc4ccccc4)c3)cc(=O)c2c(O)c1OC | 0.26% | 91.1% | 66.3% | 8.74% | 45.9% | 42.2% | 5.67% | 63% | 42.3% | 41.7% | 61.1% | 29.9% | 120% | 5.59% | 84.6% | 42% | 51.1% | 40.3% | 29% | 39.9%
4 | COc1ccc(C(=O)Nc2cccc(-c3cc(=O)c4c(O)c(OC)c(OC)cc4o3)c2)cc1 | 19.1% | 30.2% | 17.4% | 34.4% | 1.12% | -0.05% | 9.52% | 13.9% | 34.1% | 5.59% | 33.7% | -0.49% | 4.66% | 0.04% | 35.5% | 23.7% | 20% | 4.63% | 19.6% | 9.6%
5 | COc1cccc(NC(=O)c2cccc(-c3cc(=O)c4c(OC)c(OC)c(OC)cc4o3)c2)c1 | 51.5% | 40.5% | 39.9% | 53.4% | 49.2% | 46.3% | 10.4% | 36.9% | 17.5% | 18.8% | 37.9% | 33.4% | 37.4% | 9.93% | 53% | 37.5% | 25.3% | 68.4% | 42.9% | 45.8%
6 | COc1ccccc1NC(=O)c1cccc(-c2cc(=O)c3c(O)c(OC)c(OC)cc3o2)c1 | 27.9% | 0.21% | -3.83% | 26.6% | 10.8% | 0.81% | -0.74% | 12.9% | 6.18% | 2.77% | 26.5% | -0.89% | 3.74% | 8.1% | 35.2% | 9.27% | 6.75% | 30% | 25.1% | 10.8%
7 | COc1ccc(NC(=O)c2cccc(-c3cc(=O)c4c(OC)c(OC)c(OC)cc4o3)c2)cc1 | 36.8% | 31% | 33.9% | 39% | 32.9% | 45.2% | 6.52% | 27.9% | 8.54% | 23.8% | 35.2% | 54.3% | 15.3% | 16.8% | 46.1% | 33.4% | 63.7% | 56.1% | 38.8% | 53.1%
8 | COc1ccccc1NC(=O)c1cccc(-c2cc(=O)c3c(OC)c(OC)c(OC)cc3o2)c1 | 38.7% | 30.6% | 41.1% | 56.5% | 38.6% | 34.8% | 12.2% | 29.3% | 17.5% | 22.4% | 46.5% | 47.5% | 19.4% | 18.6% | 42.7% | 43.8% | 43% | 69.6% | 43.6% | 44.9%
9 | COc1cccc(C(=O)Nc2cccc(-c3cc(=O)c4c(OC)c(OC)c(OC)cc4o3)c2)c1 | 53.3% | 30.2% |  | 58.4% | 53.6% | 53.9% | 22.8% | 42.6% | 29.6% | 23.4% | 41.1% | 24.6% | 37.7% | 10.4% | 47.7% | 42.1% | 18.1% | 66.7% | 48.8% | 42.5%
10 | Cc1ccc(NC(=O)c2ccc(CN3CCN(C)CC3)cc2)cc1Nc1nccc(-c2cccnc2)n1 [IMATINIB] | 18% |  | 3.2% |  | 47.1% | -6.7% | -10% | -3.8% | -12.2% | 7.4% | 7.7% | -10.3% | -0.1% | -22.8% | 8.4% | -1% | -0.2% | 7.6% | 10.6% | -5%
